Compound activity deposited in PubChem BioAssay by several laboratories.
The full list was thinned out, with hits kept by preference.
Fh CTSL1 inh: counter-screen for PFM18AAP inhibitors: inhibitors of F. hepatica cathepsin L1; recombinant F. hepatica cathepsin L1, Z-Leu-Arg-MCA fluorescence; inhibition, % at 5.96 µM; 300,000 tested, 0.49% active; AID 1906;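 active = inhibition above the mean of all tested compounds plus 3 SD, set per screening campaign, cut at about 17% in these data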;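 note: 0% = plate median of test compound wells and 100% = 1 µM Z-Phe-Ala-diazomethylketone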
CHOP inh: inhibitors of CHOP induction in ER stress response | inhibition, % at 10 µM | 220,000 tested, 3.8% active | CHO-K1 CHOP-promoter luciferase, tunicamycin-induced, 15-18 h;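 active = compounds that reduced the stress-induced luciferase reporter signal by more than about 70% of percent inhibition, limit read from the data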;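 note: 0% = tunicamycin plus vehicle and 100% = wells without tunicamycin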
UCH37 inh: inhibitors of human deubiquitinating enzyme UCH37 | Q9Y5K5 | purified proteasome/UCH37, Ub-AMC cleavage fluorescence | inhibition, % (concentration not given with the values) | 330,000 tested, 0.33% active;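 active = mean inhibition over replicate wells above about 20%, limit read from the data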;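 note: 0% = compound-free wells with enzyme and 100% = wells lacking proteasome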
Target sequence (Q9Y5K5 whole entry, looked up): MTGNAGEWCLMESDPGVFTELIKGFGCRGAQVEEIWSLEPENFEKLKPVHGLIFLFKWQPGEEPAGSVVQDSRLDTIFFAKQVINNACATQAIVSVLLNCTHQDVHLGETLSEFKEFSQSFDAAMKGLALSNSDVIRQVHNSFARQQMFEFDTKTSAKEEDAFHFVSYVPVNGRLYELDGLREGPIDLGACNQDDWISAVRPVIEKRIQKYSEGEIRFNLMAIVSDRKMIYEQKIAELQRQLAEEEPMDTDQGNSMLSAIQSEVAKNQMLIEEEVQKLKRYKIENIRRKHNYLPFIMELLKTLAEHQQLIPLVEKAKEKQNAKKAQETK
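assay system = human UCH37 enzyme supplied as purified proteasome complex | amount = proteasome at 0.15 nM in the dispensed enzyme solution | schedule = 30 min compound-proteasome preincubation then 25 min substrate reaction, room temperature | measured by = fluorescence, ex 355 nm, em 460 nm | benchmarks = no-proteasome wells (full inhibition) and compound-free wells (no inhibition)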
XBP1 UPR activ: activators of adaptive arm of unfolded protein response (XBP1). activation, % at 20 µM. 330,000 tested, 0.33% active. CHO-XBP1 luciferase reporter, IRE1-XBP1 UPR activation, luminescence; percent of tunicamycin response, DMSO as zero. AID 463104;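 active = versus positive control, 20 µM dose yields 30% or more activation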;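 note: 100% = tunicamycin at 10 µg/mL and 0% = DMSO only wells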
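Signal: luciferase luminescence; Assay system: CHO-XBP1 luciferase reporter cells; Amount: one thousand reporter cells per well; Dosing: 20 µM single concentration, DMSO 1%; Benchmarks: high control tunicamycin 10 µg/mL final, low control DMSO vehicle only; Schedule: 6 h compound exposure at 37 °C, 5% CO2; Evaluation: percent activation relative to tunicamycin reference.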
UPR CHOP act: apoptotic UPR (CHOP) activation; CHO-CHOP luciferase reporter, luminescence; percent of tunicamycin response over DMSO baseline; activation, % at 10 µM; 330,000 tested, 0.34% active;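 active = at 10 µM dose, activation of 40% or more, normalized to positive control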;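 note: 100% = tunicamycin at 10 µg/mL and 0% = DMSO alone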
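Dosing – one dose, 10 µM in 0.5% DMSO · System – CHO-CHOP cells, stable luciferase reporter of PERK-eIF2a-CHOP signalling · Input – 500 cells/well · Control set – tunicamycin 10 µg/mL final as positive, DMSO-only wells as negative · Timing – 6 h compound treatment, 37 °C · Measure – % activation vs tunicamycin · Technique – luminescence read with Steady-Glo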
Numbers without * were called inactive; x = no result given.

SMILES	Fh CTSL1 inh	CHOP inh	UCH37 inh	XBP1 UPR activ	UPR CHOP act
CC1CCCC(NC(=S)NC(=O)c2ccccc2Br)C1C (stereo unspecified)	-2	89*	4	-2	-1
CCc1ccn2cc(-c3ccc4c(c3)OCO4)nc2c1	-3	78*	-172	-10	-10
Cc1ccc(-n2ncc3c(NNC(=O)c4ccco4)ncnc32)c(C)c1	-5	-15	2	0	-2
O=c1cc(-c2c(F)c(F)c(F)c(F)c2F)oc2ccccc12	2	29	5	5	3
O=C(COc1ccc(/C=N/NC(=O)c2ccccc2O)cc1)Nc1ccc([N+](=O)[O-])cc1	10	90*	x	6	3
Oc1ccccc1C=Nn1c(-c2cccs2)n[nH]c1=S	x	x	1	x	x
CCOC(=O)c1sc(Nc2ccc(OCC)cc2)nc1C	2	73*	-9	5	2
Cc1ccc(N(C(=O)CCl)C(C(=O)NC2CCCCC2)c2cccnc2)cc1C (stereo unspecified)	18*	70	-1	x	x
NC(=S)NN=Cc1cccc(O)c1O	x	x	1	x	x
Cc1ccc(OCCN2C(=O)C(=O)c3cc(C)ccc32)cc1	-3	-30	1	18	2
Cc1ccc([C@@H]2[C@@H]3C(=O)N(C)C(=O)[C@@H]3[C@]3(C)C(=O)N(Cc4ccccc4)CC(=O)N23)o1	0	x	25*	-2	1
N#C/C(=C/c1ccc(-c2ccc([N+](=O)[O-])cc2)o1)C(=O)Nc1nc(-c2cccs2)cs1	x	x	10	x	x
Oc1oc(-c2ccccc2)nc1C=Nc1ccccn1	x	x	5	x	x
CC(=O)N1CCc2cc(N=NC3=C(O)CC(C)(C)CC3=O)ccc21	-1	-1	24*	-3	-1
Oc1c(Cl)cc(Cl)cc1C1Nc2ccccc2-n2cccc21 (stereo unspecified)	-2	-9	6	-3	2
CC1OC23CCCCC2C(C#N)(C(=N)O3)C1(C#N)C#N (stereo unspecified)	-2	12	-3	-1	1
Cc1oc(-c2ccc(Cl)cc2)nc1CN1CCC(C(=O)N2CCc3ccccc3C2)CC1	5	91*	2	6	0
O=C(Nc1ccccc1)c1ccccc1Oc1ccc(C(F)(F)F)cc1[N+](=O)[O-]	-6	71*	1	1	-1
CC(C)(C)OC(=O)CNC(=O)c1[nH]cnc1C(=O)N[C@@H](Cc1ccccc1)C(=O)OC(C)(C)C	3	90*	3	2	0
O=[N+]([O-])c1cc(Cl)c(O)c2ncccc12	x	28	25*	-2	0
COc1cc(/C=C/c2ccc3cccc(O)c3n2)cc(Br)c1OC	1	x	-4	120*	21
COc1ccccc1/C=C/C=NNC(=O)CCn1cnc2ccccc21	x	x	3	x	x
COc1ccc(OC)c(C2C3=C(N=c4sc(=Cc5cccc(O)c5)c(=O)n42)c2ccccc2CC3)c1 (stereo unspecified)	x	x	2	x	x
O=C(COC(=O)CCN1C(=O)/C(=C\C=C\c2ccccc2)SC1=S)Nc1cc(F)ccc1F	-6	77*	8	-3	-2
COc1cccc(-c2nc(N3CC(C)CC(C)C3)c3ccccc3n2)c1O (stereo unspecified)	x	76*	4	46*	3
SMILES	Fh CTSL1 inh	CHOP inh	UCH37 inh	XBP1 UPR activ	UPR CHOP act
COc1ccc(CSCC(=O)NN=Cc2ccc(OCC(=O)N3CCCCC3)cc2)cc1	x	x	-2	x	x
Oc1ccc(C=NNc2nc(N3CCCCCC3)nc(N3CCCCCC3)n2)c(O)c1	x	x	2	x	x
CCN1CCN(CC(=O)NN=Cc2cc(Br)cs2)CC1	x	x	4	x	x
CCC(=O)c1ccc(OCC(O)CN2CCN(C(c3ccccc3)c3ccccc3)CC2)cc1 (stereo unspecified)	0	86*	1	-1	0
O=C(N/C=C/c1ccccc1)Nc1ccc(Cl)cc1	-4	87*	x	-2	4
CCOC(=O)C1=C(C)Nc2nc3ccccc3n2C1c1ccccc1 (stereo unspecified)	2	78*	-54	2	3
CCn1c(C)c(C(=O)c2ccccc2)c(C#N)c1C(=O)O	18*	x	1	2	-1
COc1ccc(/C(O)=C2/C(=O)C(=O)N(CCCN(C)C)C2c2ccccc2)cc1Cl (stereo unspecified)	x	13	x	x	x
CCOc1cc(/C=C(\C#N)C(=O)Nc2ccccn2)ccc1O	2	x	4	3	3
Cc1ccc(NC(=O)Cn2c(O)c(N=NC(N)=S)c3ccccc32)cc1	2	x	6	60*	17
CCn1c(SCC(=O)NN=Cc2ccccc2OCC(=O)O)nnc1-c1ccc(C(C)(C)C)cc1	x	x	1	x	x
C#CCOCCOCCOCCNc1nc(N2CCN(C(=O)CCCCCCCCCCNC(=O)[C@H](CCCCN)n3cc(C)nn3)CC2)nc(N2CCN(C(=O)CCCCCCCCCCNC(=O)[C@H](CCCN=C(N)N)n3cc(C[C@@H](C)CC)nn3)CC2)n1	-4	x	x	8	-1
C=CCC1NS(=O)(=O)OCC1NC(=O)OCC(Cl)(Cl)Cl (stereo unspecified)	20*	x	0	0	-3
COc1ccc(OCC(=O)NN=Cc2ccc(OC)c(OC)c2C(=O)O)cc1	x	x	1	x	x
COC(=O)c1c(NC(=O)C2CC2)sc2c1CCCC2	1	77*	2	1	0
COc1ccc(-c2cnnc(NN=Cc3ccc(C)o3)n2)cc1	x	x	6	x	x
Oc1ccc(/C=N/n2c3ccccc3c3ccccc32)cc1	4	91*	x	-3	1
CCCCC(=O)Nc1nc2ccc3nc(C)sc3c2s1	-2	44	2	1	1
COCCn1c(SCC(=O)Nc2ccccc2C)nc2c(oc3ccccc32)c1=O	0	79*	2	0	-1
O=c1c(-c2ccc(O)cc2)coc2cc(O)ccc12	3	-34	-2	1	8
CC1=C(OC(=O)c2ccccc2)C(C)(C)C(c2ccccc2)OC1=O (stereo unspecified)	2	81*	1	-5	-1
Cc1cc(/C=C(\C#N)C(=O)NC2CCCCCC2)c(C)[nH]1	8	5	x	x	x
O=C(/C=C\c1ccccc1)Nc1ccc(NC(=O)c2ccco2)cc1	0	95*	-2	-2	0
COc1cc2c(cc1O)CC[n+]1cc3c(OC)c(OC)ccc3cc1-2	2	20	8	3	0
COc1ccc(C=NNC(=O)CCc2ccccc2)cc1O	x	x	3	x	x
